pIC50, pKi: −log10 of the molar value.

Data set [1] deals with Sodium-dependent serotonin transporter (Rattus norvegicus) (UniProt P31652). In words: Inhibition of SERT in rat brain synaptosomes assessed as reduction in [3H]-5-HT uptake at 10 uM measured after 15 mins by scintillation counting method relative to control. The class given is subcellular. In short, it runs like this: (§1)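 The 5-HT1A assay displaced [3H]-8-OH-DPAT from HEK-293 cell membrane homogenates. The 5-HT7 assay displaced [3H]-LSD from CHO cell membrane homogenates. The SERT assay measured [3H]-5-HT uptake into rat brain synaptosomes.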
Chain of Sodium-dependent serotonin transporter (Rattus norvegicus) (P31652 whole entry): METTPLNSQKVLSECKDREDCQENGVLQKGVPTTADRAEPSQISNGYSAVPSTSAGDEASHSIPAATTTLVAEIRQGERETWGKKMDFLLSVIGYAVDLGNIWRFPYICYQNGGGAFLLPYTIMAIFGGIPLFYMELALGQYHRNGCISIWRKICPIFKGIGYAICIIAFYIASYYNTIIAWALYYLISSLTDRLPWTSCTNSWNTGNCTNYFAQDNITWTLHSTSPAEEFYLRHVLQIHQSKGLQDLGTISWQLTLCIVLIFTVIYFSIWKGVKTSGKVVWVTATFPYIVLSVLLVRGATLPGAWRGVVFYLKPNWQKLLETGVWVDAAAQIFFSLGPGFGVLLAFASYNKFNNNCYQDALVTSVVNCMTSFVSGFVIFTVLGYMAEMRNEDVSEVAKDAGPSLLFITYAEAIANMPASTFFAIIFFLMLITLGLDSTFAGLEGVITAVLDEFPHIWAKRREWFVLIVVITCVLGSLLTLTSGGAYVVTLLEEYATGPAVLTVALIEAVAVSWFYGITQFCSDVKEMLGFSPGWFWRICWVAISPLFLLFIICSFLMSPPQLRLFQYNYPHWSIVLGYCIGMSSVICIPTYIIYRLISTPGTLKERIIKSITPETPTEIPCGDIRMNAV

Data set [2] concerns the target T1, 5-hydroxytryptamine receptor 7 (Homo sapiens, UniProt P34969). Nature of the data set: Displacement of [3H]-LSD from recombinant human 5-HT7 receptor expressed in CHO cell membranes at 10 uM measured after 60 mins by scintillation counting method. In short, it runs like this: as §1
Data set [3] deals with T2, 5-hydroxytryptamine receptor 1A (Homo sapiens) (UniProt P08908).
T2 sequence (whole entry): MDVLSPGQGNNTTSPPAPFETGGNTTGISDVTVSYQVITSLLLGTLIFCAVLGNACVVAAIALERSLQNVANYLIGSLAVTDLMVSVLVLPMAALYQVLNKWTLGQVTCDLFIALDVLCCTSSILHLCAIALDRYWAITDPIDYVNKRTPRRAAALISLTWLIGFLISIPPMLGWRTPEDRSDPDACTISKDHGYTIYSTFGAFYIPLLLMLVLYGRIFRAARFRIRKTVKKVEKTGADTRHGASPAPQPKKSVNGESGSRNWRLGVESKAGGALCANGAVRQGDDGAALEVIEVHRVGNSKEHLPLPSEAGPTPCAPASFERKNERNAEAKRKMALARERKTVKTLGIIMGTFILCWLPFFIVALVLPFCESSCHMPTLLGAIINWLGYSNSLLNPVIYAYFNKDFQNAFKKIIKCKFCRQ
In words: Displacement of [3H]8-OH-DPAT from recombinant human 5-HT1A receptor expressed in HEK293 cell membranes at 10 uM measured after 60 mins by scintillation counting method. In short, it runs like this: as §1
A general note: Loss of bound radioactivity is the signal in a displacement assay; it reports binding, not function.

Data set [4] can be described thus: Clearance in rat liver microsomes at 1 uM measured after 90 mins in presence of NADPH regenerating system by LC-MS/MS analysis. Type of data set: ADME, microsome. Particulars: read-out: CLH. (In general: Liver microsomes are vesicles of endoplasmic reticulum, rich in cytochrome P450 enzymes.)
Data set [5] in a line: Half-life in rat liver microsomes at 1 uM in presence of NADPH regenerating system by LC-MS/MS analysis. The class given is ADME, microsome.
For data set [6], the target named is T3, Sodium-dependent serotonin transporter (Rattus norvegicus, UniProt P31652). Nature of the data set: Inhibition of SERT in rat brain synaptosomes assessed as reduction in [3H]-5-HT uptake measured after 15 mins by scintillation counting method. Type of data set: subcellular. In short, it runs like this:
(§2)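 The 5-HT1A assay used [3H]-8-OH-DPAT displacement on HEK-293 membranes. The 5-HT7 assay used [3H]-LSD displacement on CHO membranes. The SERT assay measured [3H]-5-HT uptake into rat brain synaptosomes.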

The target in data set [7] is T4, 5-hydroxytryptamine receptor 1A (Rattus norvegicus, UniProt P19327).
T4 sequence (P19327 whole entry): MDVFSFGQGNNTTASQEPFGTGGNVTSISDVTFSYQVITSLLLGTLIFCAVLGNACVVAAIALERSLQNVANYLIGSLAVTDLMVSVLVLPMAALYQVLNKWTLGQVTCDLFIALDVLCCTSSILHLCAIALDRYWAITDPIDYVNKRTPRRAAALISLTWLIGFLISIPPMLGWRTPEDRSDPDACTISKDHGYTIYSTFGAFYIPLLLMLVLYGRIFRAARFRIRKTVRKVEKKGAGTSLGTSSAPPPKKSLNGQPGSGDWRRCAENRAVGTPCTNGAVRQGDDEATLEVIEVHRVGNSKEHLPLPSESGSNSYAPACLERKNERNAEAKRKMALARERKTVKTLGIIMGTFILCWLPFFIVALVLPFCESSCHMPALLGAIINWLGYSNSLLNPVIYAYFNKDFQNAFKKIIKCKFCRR
In words: Displacement of [3H]8-OH-DPAT from rat cerebral cortex 5-HT1A receptor.

The target in data set [8] is T3, Sodium-dependent serotonin transporter. Nature of the data set: Displacement of [3H]-paroxetine from rat cerebral cortex SERT.
The target of data set [9] is T1, 5-hydroxytryptamine receptor 7. In words: Displacement of [3H]-LSD from recombinant human 5-HT7 receptor expressed in CHO cell membranes measured after 60 mins by scintillation counting method. In short, it runs like this:
as §2

In data set [10] the target is T5, 5-hydroxytryptamine receptor 1A (Homo sapiens, UniProt P08908).
T5 sequence (P08908 whole entry): T2 sequence (whole entry)
In words: Displacement of [3H]8-OH-DPAT from recombinant human 5-HT1A receptor expressed in HEK293 cell membranes measured after 60 mins by scintillation counting method.

Data set [11] concerns Mus musculus. Nature of the data set: Antidepressant-like activity in mouse assessed as reduction in immobility time at 20 mg/kg, po administered once daily for 7 days measured last 4 mins of 6 mins test by forced swim test relative to control. Type of data set: functional. On the set-up: scale not given: the % may be the effect or the level left. In short, it runs like this:
(§3)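 Mouse forced swim test. Oral dosing once daily for 7 days at 10, 20 or 40 mg/kg/day. […] Read-out is immobility time. Data given as mean ± SEM, n = 10 per group, tested against vehicle at P<0.05 and P<0.01.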

For data set [12], the target named is Sodium-dependent serotonin transporter (Homo sapiens, UniProt P31645). In words: Binding affinity to SERT (unknown origin).
Chain of Sodium-dependent serotonin transporter (Homo sapiens, UniProt P31645) (P31645 whole entry): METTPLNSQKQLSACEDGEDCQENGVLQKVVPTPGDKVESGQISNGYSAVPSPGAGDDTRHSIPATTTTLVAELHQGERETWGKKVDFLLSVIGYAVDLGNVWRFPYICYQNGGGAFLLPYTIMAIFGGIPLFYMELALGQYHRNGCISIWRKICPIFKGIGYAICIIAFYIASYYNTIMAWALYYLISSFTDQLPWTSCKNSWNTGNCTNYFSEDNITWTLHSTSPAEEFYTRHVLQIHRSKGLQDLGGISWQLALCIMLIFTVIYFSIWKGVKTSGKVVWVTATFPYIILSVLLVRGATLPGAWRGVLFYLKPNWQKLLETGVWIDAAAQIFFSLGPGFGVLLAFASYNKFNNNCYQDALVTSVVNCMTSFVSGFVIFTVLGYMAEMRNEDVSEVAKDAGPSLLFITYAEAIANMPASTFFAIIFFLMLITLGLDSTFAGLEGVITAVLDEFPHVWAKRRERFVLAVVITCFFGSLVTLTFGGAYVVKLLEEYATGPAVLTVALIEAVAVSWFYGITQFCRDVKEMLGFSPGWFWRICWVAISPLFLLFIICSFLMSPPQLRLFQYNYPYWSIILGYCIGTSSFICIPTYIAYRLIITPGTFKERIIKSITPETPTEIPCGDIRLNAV
The target in data set [13] is T5, 5-hydroxytryptamine receptor 1A. Nature of the data set: Binding affinity to 5-HT1A receptor (unknown origin).
In data set [14] the test system is Mus musculus. In words: Antidepressant-like activity in po dosed mouse assessed as reduction in immobility time administered once daily for 7 days measured last 4 mins of 6 mins test by forced swim test. Type of data set: functional, organism-based. In short, it runs like this: as §3
For data set [15], the system named is Mus musculus. In words: Antidepressant-like activity in mouse assessed as reduction in immobility time at 40 mg/kg, po administered once daily for 7 days measured last 4 mins of 6 mins test by forced swim test relative to control. Type of data set: functional. On the set-up: scale not given: the % may be the effect or the level left. In short, it runs like this:
as §3

The subject of data set [16] is Mus musculus. In words: Antidepressant-like activity in mouse assessed as reduction in immobility time at 10 mg/kg, po administered once daily for 7 days measured last 4 mins of 6 mins test by forced swim test relative to control. On the set-up: scale not given: the % may be the effect or the level left. Type of data set: functional. In short, it runs like this: as §3

T1 sequence (P34969 whole entry): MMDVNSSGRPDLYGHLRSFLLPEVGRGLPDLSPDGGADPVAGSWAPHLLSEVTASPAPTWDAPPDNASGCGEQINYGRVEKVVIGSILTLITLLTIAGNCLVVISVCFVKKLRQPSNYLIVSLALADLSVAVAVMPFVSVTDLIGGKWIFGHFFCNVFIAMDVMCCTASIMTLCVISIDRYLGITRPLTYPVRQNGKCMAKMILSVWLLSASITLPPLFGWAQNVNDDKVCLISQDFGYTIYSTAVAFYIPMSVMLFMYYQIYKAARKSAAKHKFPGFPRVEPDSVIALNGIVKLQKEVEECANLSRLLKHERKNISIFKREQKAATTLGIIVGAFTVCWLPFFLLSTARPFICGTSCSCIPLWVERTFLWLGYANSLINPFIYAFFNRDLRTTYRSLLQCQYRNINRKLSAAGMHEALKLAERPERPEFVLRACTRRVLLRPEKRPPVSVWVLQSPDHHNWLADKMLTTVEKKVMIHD
T3 sequence (P31652 whole entry): as the sequence (P31652 whole entry) above

In general, inhibition refers to the relative decrease from the control value, in per cent. Consider `COc1ccc(-c2ccccc2N2CCN(CCc3ccc(Cl)c(Cl)c3)CC2)cc1`, for which the inhibition was found to be 66.1% in data set [1], 97.5% in data set [2] and 98.7% in data set [3].
For `COc1ccccc1N1CCN(CCC(O)c2ccc(Cl)c(Cl)c2)CC1` (stereo not drawn) the same measures were 88.8%, 101% and 99.3%.
With `OC(CCN1CCN(c2cccc(-c3ccccc3)c2)CC1)c1ccc(Cl)c(Cl)c1` (stereo not drawn), the inhibition in data set [1] amounted to 105%; in [2] it was 69.8%; in [3], 91.5%.
`Cc1ccc(-c2ccccc2N2CCN(CCc3ccc(Cl)c(Cl)c3)CC2)cc1`: the inhibition in [1] worked out at 65.8%; in [2] it was 98.1%; in data set [3], 99.5%.
As a reminder, the half-life is the time needed for the level to fall by half in the phase considered. In the case of `COc1ccc2[nH]c([S+]([O-])Cc3ncc(C)c(OC)c3C)nc2c1` (stereo not drawn) [OMEPRAZOLE], the microsomal CLint at 1 µM in data set [4] is 163 µL/min/mg. Further, in [5], the half-life at 1 µM stood at 8.5 min.
As for `Oc1ccccc1N1CCN(CCC(O)c2ccc(Cl)c(Cl)c2)CC1` (stereo not drawn), the figures for the inhibition in data set [1], in [2] and in data set [3] were 84.9%, 102% and 99.4%, respectively.
For orientation: pIC50 means the IC50 on a negative log10 scale, so that one unit is a factor of ten. Consider `OC(CCN1CCN(c2ccccc2-c2ccccc2)CC1)c1ccc(Cl)c(Cl)c1` (stereo not drawn), for which the pIC50 in [6] was 6.23. Also, the inhibition in data set [1] worked out at 98.9%; in data set [2], 102%; in data set [3], 98.9%.
As usually defined, the pKi is the negative decadic logarithm of the Ki, by convention in mol/L. Consider `COc1ccccc1N1CCN(CCC(O)c2csc3ccc(F)cc23)CC1` (stereo not drawn), for which the negative-log Ki (pKi) in data set [7] was 8.64; in [8], 7.92.
With `Clc1ccc(CCN2CCN(c3ccccc3-c3ccccc3)CC2)cc1Cl`, the pKi is 9.12 in [9] and 8.20 in data set [10]. Moreover, the pIC50 in data set [6] is 6.08. For the same compound, the inhibition worked out at 104% in [1], 101% in data set [2] and 97.8% in [3].
`Cc1ccc(Sc2ccccc2N2CCNCC2)c(C)c1` [VORTIOXETINE]: in data set [4], the microsomal CLint at 1 µM was found to be 153 µL/min/mg. Moreover, the Activity in the data set on Mus musculus [11] was 34 - 35%. Also, in data set [9], the negative logarithm of the Ki (pKi) is 7.59. The half-life at 1 µM in data set [5] was determined as 9 min. Further, the negative-log IC50 (pIC50) in [6] is 8.54.
`Cc1ccc(-c2ccccc2N2CCN(CCc3ccc(Cl)c(Cl)c3)CC2)cc1C`: the inhibition in data set [1] is 17.6%; in data set [2], 93.2%; in [3] it was 96.8%.
As to `Fc1cccc(-c2ccccc2N2CCN(CCc3ccc(Cl)c(Cl)c3)CC2)c1`, in data set [6], the pIC50 was 6.06. The values for the inhibition in [1], in [2] and in data set [3] were 97.2%, 96.4% and 99.7%, respectively.
Turning to `COc1ccccc1N1CCN(CCCN2CCOc3ccccc32)CC1`, the pIC50 in [12] is 6.71. Further, the pKi in data set [13] was 8.83.
Turning to `Fc1ccc(-c2ccccc2N2CCN(CCc3ccc(Cl)c(Cl)c3)CC2)cc1`, the negative logarithm of the IC50 (pIC50) in data set [6] was 6.02. In addition, the inhibition came out at 92.1% in data set [1], 96.7% in data set [2] and 98.8% in data set [3].
In the case of `OC(CN1CCN(c2ccccc2)CC1)c1ccc(Cl)c(Cl)c1` (stereo not drawn), the microsomal CLint at 1 µM in data set [4] worked out at 226 µL/min/mg. Also, the Activity in the data set on Mus musculus [11] is 26%; in the data set with Mus musculus [14], “Dose-dependent effect”; with Mus musculus [15], 30%; in the data set on Mus musculus [16] it was 16%. Further, the negative logarithm of the Ki (pKi) in [9] is 8.49; in [10], 8.62. Also, the half-life at 1 µM in [5] worked out at 6.1 min. Also, the pIC50 in data set [6] was 6.47. The values for the inhibition in data set [1], in data set [2] and in data set [3] were 112%, 99.8% and 98.5%, respectively.
`Cc1ccccc1-c1ccccc1N1CCN(CCc2ccc(Cl)c(Cl)c2)CC1`: the inhibition was determined as 61.6% in data set [1], 97.3% in data set [2] and 93.9% in data set [3].
Turning to `Cc1cccc(-c2ccccc2N2CCN(CCc3ccc(Cl)c(Cl)c3)CC2)c1`, the inhibition in [1] turned out to be 72.3%; in [2] it was 94.7%; in [3], 98.4%.
As to `CSc1ccccc1N1CCN(CCC(O)c2ccc(Cl)c(Cl)c2)CC1` (stereo not drawn), the inhibition came to 89% in data set [1], 101% in [2] and 99.9% in [3].
With `Clc1ccc(CCN2CCN(c3nsc4ccccc34)CC2)cc1Cl`, the microsomal CLint at 1 µM in data set [4] stood at 262 µL/min/mg. For the same compound, the Activity with Mus musculus [11] is 21%; with Mus musculus [14] it was “Dose-dependent effect”; in the data set with Mus musculus [15] it was 45%; in the data set on Mus musculus [16], 17%. Further, the pKi was 7.92 in [9] and 9.08 in data set [10]. Besides, the half-life at 1 µM in data set [5] was determined as 5.3 min. In data set [6], the negative-log IC50 (pIC50) is 7.00. Moreover, the inhibition in [1] was 102%; in data set [2], 96%; in data set [3], 98.7%.
Turning to `Cc1ccc(-c2ccccc2N2CCN(CCc3ccc(Cl)c(Cl)c3)CC2)c(C)c1`, the inhibition in [1] was 31.5%; in [2], 93.5%; in [3], 83.2%.

The values above are taken from ChEMBL document CHEMBL4177692, “Synthesis and antidepressant activity of a series of arylalkanol and aralkyl piperazine derivatives targeting SSRI/5-HT1A/5-HT7” (Bioorg Med Chem Lett, 2017).
